Source: PubChem
Kir21 block = blocks the mouse Kir2.1 inward-rectifier potassium channel | 0.85% of 310,000 active | B-score at 10 µM | HEK293-Kir2.1, FluxOR thallium flux fluorescence; stronger effect = lower value;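 active = fluorescence ratio B-score at or below minus 3 SD of library scores, with starting-brightness B-score within 2 SD, cut at about -4.2 in these data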;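 note: channel flux triggered by added potassium and thallium sulfate stimulus; B-score of peak minus minimum fluorescence over baseline after thallium stimulus; more negative B-score means stronger Kir2.1 block with less thallium influx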
KCNQ1 block = inhibitors of human KCNQ1 potassium channel; P51787; 1.3% of 310,000 active; AID 2642; CHO-K1 KCNQ1, FluxOR thallium flux fluorescence; stronger effect = higher value; B-score at 10 µM;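 active = compounds whose thallium flux B-score, printed positive for inhibition, exceeds three library SD while starting fluorescence stays within three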;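 note: channel opened by potassium depolarization with thallium stimulus after 20 min compound exposure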
Target sequence (P51787 whole entry, looked up): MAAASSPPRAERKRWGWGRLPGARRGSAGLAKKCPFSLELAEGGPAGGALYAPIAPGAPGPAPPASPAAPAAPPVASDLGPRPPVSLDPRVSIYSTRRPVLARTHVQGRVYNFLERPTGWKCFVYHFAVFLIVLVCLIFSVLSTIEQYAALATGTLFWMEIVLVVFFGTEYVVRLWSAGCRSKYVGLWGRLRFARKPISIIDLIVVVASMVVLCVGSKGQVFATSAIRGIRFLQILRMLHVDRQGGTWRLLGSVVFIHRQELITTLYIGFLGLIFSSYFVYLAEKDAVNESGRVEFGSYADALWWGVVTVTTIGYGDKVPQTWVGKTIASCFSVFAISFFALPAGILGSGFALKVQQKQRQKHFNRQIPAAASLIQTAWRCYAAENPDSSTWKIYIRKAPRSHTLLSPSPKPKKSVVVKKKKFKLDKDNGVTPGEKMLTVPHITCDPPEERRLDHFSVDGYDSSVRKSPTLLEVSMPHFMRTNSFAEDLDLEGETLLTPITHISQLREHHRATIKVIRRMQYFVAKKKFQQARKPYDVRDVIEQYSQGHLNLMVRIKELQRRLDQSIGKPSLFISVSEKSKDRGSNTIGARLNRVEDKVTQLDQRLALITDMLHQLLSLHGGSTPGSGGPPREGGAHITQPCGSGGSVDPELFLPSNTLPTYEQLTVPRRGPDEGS
KCNK9 inh = blocks the human KCNK9 two-pore domain potassium channel. B-score at 10 µM. Q9NPC2. 1.2% of 310,000 active. HEK293 KCNK9, FluxOR thallium flux fluorescence; stronger effect = lower value;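 active = ratio B-score over 3 SD below the library mean, with starting fluorescence within 5 SD of its mean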;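 note: negative B-score means less thallium flux so channel inhibition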
KCNK3 block = human KCNK3 channel inhibition, primary screen; O14649; CHO-KCNK3 thallium flux, FluxOR fluorescence; stronger effect = lower value; B-score at 10 µM; 0.84% of 340,000 active; AID 602410;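 active = B-score under library mean minus 4 SD, starting fluorescence ratio at most library mean plus 5 SD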;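 note: more negative B-score means stronger inhibition of thallium flux through KCNK3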
hERG rescue = hERG (human) protection from proarrhythmic block; 0.51% of 310,000 active; Q12809; activation (rescue from dofetilide block), less the hit threshold, % at 10 µM; CHO-hERG, FluxOR thallium flux, dofetilide IC70 present;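 active = activation above the mean of controls blocked by dofetilide plus 5 SD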;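 note: thallium influx through hERG after potassium depolarization seen as dye fluorescence rise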
KCNQ1 pot = potentiates or activates the human KCNQ1 potassium channel; P51787; CHO-K1 KCNQ1, thallium flux FluxOR fluorescence; stronger effect = higher value; B-score at 10 µM; 0.35% of 310,000 active;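 active = fluorescence ratio B-score, a plate-corrected score, at least three library SD, with initial intensity B-score within 5 SD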
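Test system: CHO-K1 cells stably expressing KCNQ1 / Medium: assay buffer / Also added: depolarizing K+/Tl+ stimulus, K2SO4 and Tl2SO4 each 12.5 mM in 5x stock / Incubation: 90 min dye loading and 20 min compound exposure, both at room temperature / Signal: thallium influx via FluxOR fluorescence, kinetic imaging / Evaluation: B score of baseline-normalized fluorescence ratio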
Large screens that a line does not name were inactive; ! = not confirmed by another sample. Sampled rows, rich in hits. Any-hit rate of the full collection: about 3.7%.

COC(=O)C1=C(C)N(c2cccc(OC)c2)C(=O)/C1=C\c1ccco1	KCNK9 inh -7.3
O=C(NC(=S)Nc1cnc2ccccc2c1)c1ccccc1	none
O=[N+]([O-])/C=C\c1ccc(N2CCCC2)c(F)c1	KCNK3 block -9.6
COc1ccc(C)cc1NC(=S)NNC(=O)c1c(Br)cnn1C	hERG rescue 7.0
CC1(C)Cc2c(ccc3ccccc23)C2=C(C(=O)N3CCCC3)C(=O)C(=O)N21	hERG rescue 5.1
N#Cc1c(N)oc(-c2ccc3c(c2)OCO3)c1-c1ccc2c(c1)OCO2	KCNK9 inh -6.8
Cc1cccc(-n2ncc3c(=O)[nH]c(SCC(=O)N4CC(=O)Nc5ccccc54)nc32)c1	none (no result: Kir21 block, KCNQ1 block, KCNK9 inh, hERG rescue, KCNQ1 pot)
Nc1nc2c(s1)CCc1ccccc1-2	none
COc1ccc(/C=C/C(=O)NC(=S)NNC(=O)c2cccs2)cc1	hERG rescue 16
CCN1C(=O)/C(=C\c2ccco2)C(C(=O)OC)=C1C	none
CCOc1ccc(S(=O)(=O)Oc2ccc3ccccc3c2)cc1	KCNQ1 block 6
Cc1cc(C)c2ccc(C)[n+]([O-])c2c1O	KCNQ1 pot 8
CCOC(=O)C1=C(Nc2ccccc2)CC(C)(O)C(C(=O)OCC)C1c1ccc(Cl)cc1 (configuration not stated)	KCNK3 block -9.94! (no result: Kir21 block, KCNQ1 block, KCNK9 inh, hERG rescue, KCNQ1 pot)
COc1ccc(C(=O)N2[C@@H](C(C)C)COc3cc(Br)ccc3S2(=O)=O)cc1	none (no result: Kir21 block, KCNQ1 block, KCNK9 inh, hERG rescue, KCNQ1 pot)
CCN(CC(=O)NC1CCS(=O)(=O)C1)S(=O)(=O)c1ccc(Cl)c(C(F)(F)F)c1 (configuration not stated)	none (no result: Kir21 block, KCNQ1 block, KCNK9 inh, hERG rescue, KCNQ1 pot)
CC(CCc1ccccc1)NC(=O)COC(=O)c1cc(NS(=O)(=O)c2ccc(Cl)c([N+](=O)[O-])c2)ccc1O (configuration not stated)	KCNQ1 block 6
CC(C)(C)OC(=O)C[C@H]1C/C=C\C[C@H](CC(=O)N(CCO)Cc2ccccc2)C(=O)N[C@@H](c2ccccc2)COC1=O	none (no result: Kir21 block, KCNQ1 block, KCNK9 inh, hERG rescue, KCNQ1 pot)
S=C(NNC(=S)Nc1ccccc1)Nc1ccccc1	none
CN(c1ccccc1)S(=O)(=O)c1cccc(NC(=O)CSc2nccc(=O)[nH]2)c1	KCNK3 block -9.8 (no result: Kir21 block, KCNQ1 block, KCNK9 inh, hERG rescue, KCNQ1 pot)
O=C(NC1CCCC1)c1cccnc1N1CCCCCC1	hERG rescue 5.0
Cc1cc(C)n2nc(C(=O)OCC(=O)N(Cc3ccccc3)C(C)C)nc2n1	none (no result: Kir21 block, KCNQ1 block, KCNK9 inh, hERG rescue, KCNQ1 pot)
CCOC(=O)CSC1=NC(=O)/C(=C\c2ccc(Cl)cc2)S1	KCNQ1 block 6
CC1Cc2ccccc2N1C(=S)NC(=O)c1ccco1 (configuration not stated)	hERG rescue 6.7
COc1ccc(-c2csc(NC(CO)c3nc4ccccc4n3CCCO)n2)cc1 (configuration not stated)	none
CC(=O)N1CC(C)Sc2ccc(S(=O)(=O)NC(C)c3ccccc3)cc21 (configuration not stated)	none
CCCCCC(=C/c1ccccc1)/C=N/Nc1ccc(S(=O)(=O)N2CCOCC2)cc1[N+](=O)[O-]	none (no result: Kir21 block, KCNQ1 block, KCNK9 inh, hERG rescue, KCNQ1 pot)
CCCCc1nc2ccccc2c(N)c1CCC (tested in a mixture with another compound)	Kir21 block -8.29
CCOC(=O)c1c(CSc2ccccc2)n(C)c2cc(Br)c(O)c(CN(C)C)c12	KCNK9 inh -6.7
Cc1c(NC(=O)C(C)OC(=O)c2cc(-c3cccc4ccccc34)nc3ccccc23)c(=O)n(-c2ccccc2)n1C (configuration not stated)	KCNQ1 block 6
CCS(=O)(=O)N1CCC(C(=O)Nc2ccc(C(C)=O)cc2)CC1	none
O=C(Nc1cccc([N+](=O)[O-])c1)NC1CCCCCCC1	KCNQ1 block 7
CSc1ccccc1C(=O)C1CCCN(Cc2cnn(-c3ccccc3)c2)C1 (configuration not stated)	none
COc1ccc2c(c1)CCCC21NC(=O)N(CC(=O)N2CC(C)OC(C)C2)C1=O (configuration not stated)	none (no result: Kir21 block, KCNQ1 block, KCNK9 inh, hERG rescue, KCNQ1 pot)
CC(Nc1nc(-c2ccccc2F)nc2ccccc12)c1ccccc1 (configuration not stated)	KCNK9 inh -7.46
Clc1cc(Cl)c(OCc2nc(-c3ccccn3)no2)cc1Cl	none
CC(C)c1ccc(CNc2ccc([N+](=O)[O-])cn2)cc1	KCNQ1 block 7
Cc1cc(Cl)ccc1OCC(=O)NCCCCc1ccccc1	none
O=C(CC1CC2CCC1C2)NCCc1ccc(Cl)cc1 (configuration not stated)	none
Cc1ccc(SCC(=O)Nc2ccccc2N2CCOCC2)cc1	Kir21 block -12
COc1cccc(CC2(CO)CCN(C(=O)NC3CCCCC3)CC2)c1	hERG rescue 8.7
CSc1nc(Cl)c(Cc2ccc(OC(C)C)cc2)c(N2CCOCC2)n1	KCNQ1 block 7, KCNK9 inh -7.46
O=C(N[C@@H](Cc1ccccc1)C(=O)OCc1ccccc1)c1nc[nH]c1C(=O)N1CCc2ccccc2C1	KCNQ1 block 6
CCOC(=O)c1sc2nc(Cc3ccc(Cl)cc3)[nH]c(=S)c2c1C	hERG rescue 74.9, KCNQ1 pot 46
CCN1/C(=C/c2ccc3cc(C)cc(C)c3[n+]2CC)Sc2cc(C)ccc21	none (no result: Kir21 block, KCNQ1 block, KCNK9 inh, hERG rescue, KCNQ1 pot)
Cc1nc(NCCc2ccccc2)c2nnn(Cc3ccccc3Cl)c2n1	none
Cc1ccc2cc(CN(Cc3ccco3)C(=O)NCc3ccccc3)c(=O)[nH]c2c1C	none
CCN(CC)CCCNC(=O)C1CCC(CNS(=O)(=O)c2ccc(Cl)cc2)CC1 (configuration not stated)	none
Cn1c(SCC(=O)Nc2ccccc2Oc2ccccc2)nnc1C1CC1	none (no result: Kir21 block, KCNQ1 block, KCNK9 inh, hERG rescue, KCNQ1 pot)
O=C(c1ccc2c(c1)OCO2)N1CCC2(CC1)Oc1ccc(Cl)cc1C(=O)C21CC(c2ccccc2)=NO1 (configuration not stated)	none
O=C(CCC1CCCCC1)Nc1cc(Cl)ccc1N1CCOCC1	KCNK3 block -9 (no result: Kir21 block, KCNQ1 block, KCNK9 inh, hERG rescue, KCNQ1 pot)
Cc1ccc(C(=O)CC(=O)c2ccccc2C)c(O)c1	none
COc1cccc2sc(Nc3nnc(-c4cccs4)o3)nc12	hERG rescue 34, KCNQ1 pot 19
CNC(=O)CN(c1cccc2ccccc12)S(C)(=O)=O	hERG rescue 7.0
Cc1ccc(NC(=O)CSc2ccccc2NC(=O)c2ccccc2)cc1Cl	none
CN1CCN(C(=S)c2cn(Cc3ccc(F)cc3)c3ccccc23)CC1	none
Cc1ccc(COCCN2CCN(S(=O)(=O)c3ccc(C)cc3)CCC2=O)cc1	none
CCCCC/C=N\NC(=O)Cc1ccc([N+](=O)[O-])cc1	KCNQ1 pot 7
